Series [1] can be described thus: Half life in human liver microsomes at 2 uM. The series is classed as ADME, Microsome.
Series [2] in a line: Toxicity in human adipocytes assessed as inhibition of insulin-induced glucose uptake at 3 to 40 uM. Format: cell-based. The following applies: adipocyte.
In another series the test system is Rattus norvegicus. The series is described as follows: Toxicity in overnight fasted Sprague-Dawley rat assessed as induction of insulin resistance at 0.2 to 1.6 ug/kg/min administered as infusion for 30 mins. The following applies: in vivo, iv, 0.5 h.
For series [3], the system named is Canis familiaris. The series is described as follows: Ex-vivo antiplatelet activity in iv dosed Beagle dog whole blood assessed as inhibition of ADP-induced platelet aggregation administered as bolus infusion for 1 min followed by continuous infusion for 29 mins. The series is classed as functional, organism-based. The following applies: Canis lupus familiaris. The method in brief:
(§1)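 Anaesthetized, intubated, ventilated beagles (N = 2). Femoral artery intima damaged and flow reduced to give cyclic flow reductions. Control period vehicle iv (30% cyclodextrin). Then 5 ascending 30-min periods, each a bolus over 1 min plus continuous infusion for 29 min. Tongue incision bleeding time from 15 min, capped at 15 min. Blood at 20 min for ex vivo aggregation and plasma level. EC50 fitted sigmoidally; EC_BT:2 from an exponential fit.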

The target of series [4] is Sodium channel protein type 5 subunit alpha (Homo sapiens, UniProt Q14524). Kind of series: Inhibition of human NaV1.5 expressed in CHO cells at 31.6 uM by patch clamp assay. The series is classed as cell-based.
In the next series the test system is Liver microsomes. The series is described as follows: Drug metabolism in human liver microsomes assessed as reactive metabolite formation after 30 mins in presence of glutathione relative to clozapine. The series is classed as ADME, Microsome. The following applies: 0.5 h. Put shortly:
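Incubation with human liver microsomes (1 mg/mL) plus glutathione for 30 min. Summed glutathione-adduct peak areas divided by the major adduct peak area of clozapine control (average, N = 3). Ratio >1 ranked high, 0.25–1 medium, <0.25 low.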

Series [5] has as its target T1, Phosphatidylinositol 4,5-bisphosphate 3-kinase catalytic subunit delta isoform (Homo sapiens, UniProt O00329).
T1 sequence (O00329 whole entry): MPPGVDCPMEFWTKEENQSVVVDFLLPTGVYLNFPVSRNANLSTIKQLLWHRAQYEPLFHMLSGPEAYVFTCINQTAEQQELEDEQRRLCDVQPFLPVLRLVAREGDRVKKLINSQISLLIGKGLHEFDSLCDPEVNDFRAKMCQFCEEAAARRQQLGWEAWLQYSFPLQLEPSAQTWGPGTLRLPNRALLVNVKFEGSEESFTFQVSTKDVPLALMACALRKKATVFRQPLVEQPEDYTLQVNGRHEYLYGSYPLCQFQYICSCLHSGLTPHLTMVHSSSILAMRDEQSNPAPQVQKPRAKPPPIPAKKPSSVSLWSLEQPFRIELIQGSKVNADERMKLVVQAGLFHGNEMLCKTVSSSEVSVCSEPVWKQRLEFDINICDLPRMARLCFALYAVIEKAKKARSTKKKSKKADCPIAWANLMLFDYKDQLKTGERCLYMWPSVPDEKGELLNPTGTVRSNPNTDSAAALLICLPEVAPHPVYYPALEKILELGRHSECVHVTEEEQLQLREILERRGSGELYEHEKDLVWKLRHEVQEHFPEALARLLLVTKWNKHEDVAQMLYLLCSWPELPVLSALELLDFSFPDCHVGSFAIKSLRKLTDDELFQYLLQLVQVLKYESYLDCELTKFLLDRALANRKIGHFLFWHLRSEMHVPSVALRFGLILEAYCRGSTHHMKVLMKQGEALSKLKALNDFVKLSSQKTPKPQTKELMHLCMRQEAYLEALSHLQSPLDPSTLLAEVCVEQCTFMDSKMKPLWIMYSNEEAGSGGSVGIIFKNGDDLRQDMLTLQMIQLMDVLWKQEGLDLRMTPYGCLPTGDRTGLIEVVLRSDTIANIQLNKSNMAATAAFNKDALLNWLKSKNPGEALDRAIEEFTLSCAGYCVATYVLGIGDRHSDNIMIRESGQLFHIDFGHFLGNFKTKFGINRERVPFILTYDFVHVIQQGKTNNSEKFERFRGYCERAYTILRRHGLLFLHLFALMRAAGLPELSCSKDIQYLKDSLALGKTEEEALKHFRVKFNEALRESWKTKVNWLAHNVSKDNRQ
Kind of series: Inhibition of human recombinant His6-tagged PI3K p110delta expressed in baculovirus infected cells using DiC8-PI(4,5)P2 as substrate after 20 mins by AlphaScreen assay.

A short description of series [6]: Oral bioavailability in fasted Beagle dog at 2 umol/kg. As to conditions: in vivo; call rule not given here. The series is classed as ADME, organism-based, Canis lupus familiaris. Put shortly: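 Fasted male Beagle dogs, iv and po (N = 2 per route). Parameters derived by noncompartmental analysis of plasma concentrations.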
Series [7] deals with Phosphatidylinositol 4,5-bisphosphate 3-kinase catalytic subunit alpha isoform (Homo sapiens, UniProt P42336). The series is described as follows: Inhibition of human recombinant His6-tagged PI3K p110alpha expressed in baculovirus infected cells using DiC8-PI(4,5)P2 as substrate after 20 mins by AlphaScreen assay.
A short description of series [8]: Antiplatelet activity in Beagle dog whole blood assessed as inhibition of ADP-induced platelet aggregation by impedance aggregometry. Format: functional, tissue-based. The following applies: Canis lupus familiaris. Put shortly:
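Citrated whole blood drawn by venipuncture from healthy human donors or beagle dogs, sodium citrate at 11 mM final in blood. ADP-induced aggregation read by Multiplate impedance aggregometry. N > 3.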

A short description of series [9]: Solubility of the compound in HBSS buffer at pH 7.4 by LC-MS analysis. The series is classed as physicochemical.
Series [10] deals with Canis familiaris. The series is described as follows: Antithrombotic activity in Beagle dog assessed as concentration required to increase bleeding time by 2 fold at 15.8 to 591.8 ug/kg, iv administered as bolus infusion for 1 min followed by 8.7 to 378.7 ug/kg/min, iv administered as continuous infusion for 29 mins measured up to 15 mins. Format: functional, Canis lupus familiaris. The method in brief: as §1

The target of series [11] is Voltage-dependent L-type calcium channel subunit alpha-1C (Homo sapiens, UniProt Q13936). The series is described as follows: Inhibition of human CaV1.2 expressed in CHO cells at 31.6 uM by patch clamp assay. Format: cell-based.
Series [12] concerns the target Phosphatidylinositol 4,5-bisphosphate 3-kinase catalytic subunit gamma isoform (Homo sapiens, UniProt P48736). The series is described as follows: Inhibition of human recombinant His6-tagged PI3K […] expressed in baculovirus infected cells using DiC8-PI(4,5)P2 as substrate after 20 mins by AlphaScreen assay.
Series [13] is described as follows: Antiplatelet activity in human platelet rich plasma assessed as inhibition of collagen-induced platelet aggregation by light transmission aggregometry. Format: functional. The method in brief:
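Healthy-donor blood drawn by venipuncture into sodium citrate (11 mM final in blood), then platelet rich plasma prepared. Collagen-induced aggregation measured by light transmission aggregometry, either in an aggregometer or in an in-house 96-well plate format.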

SMILES strings stand for the structures. In brackets after ≈: the same amount, converted by molar mass.

Sequence of Phosphatidylinositol 4,5-bisphosphate 3-kinase catalytic subunit gamma isoform (P48736 whole entry, canonical isoform): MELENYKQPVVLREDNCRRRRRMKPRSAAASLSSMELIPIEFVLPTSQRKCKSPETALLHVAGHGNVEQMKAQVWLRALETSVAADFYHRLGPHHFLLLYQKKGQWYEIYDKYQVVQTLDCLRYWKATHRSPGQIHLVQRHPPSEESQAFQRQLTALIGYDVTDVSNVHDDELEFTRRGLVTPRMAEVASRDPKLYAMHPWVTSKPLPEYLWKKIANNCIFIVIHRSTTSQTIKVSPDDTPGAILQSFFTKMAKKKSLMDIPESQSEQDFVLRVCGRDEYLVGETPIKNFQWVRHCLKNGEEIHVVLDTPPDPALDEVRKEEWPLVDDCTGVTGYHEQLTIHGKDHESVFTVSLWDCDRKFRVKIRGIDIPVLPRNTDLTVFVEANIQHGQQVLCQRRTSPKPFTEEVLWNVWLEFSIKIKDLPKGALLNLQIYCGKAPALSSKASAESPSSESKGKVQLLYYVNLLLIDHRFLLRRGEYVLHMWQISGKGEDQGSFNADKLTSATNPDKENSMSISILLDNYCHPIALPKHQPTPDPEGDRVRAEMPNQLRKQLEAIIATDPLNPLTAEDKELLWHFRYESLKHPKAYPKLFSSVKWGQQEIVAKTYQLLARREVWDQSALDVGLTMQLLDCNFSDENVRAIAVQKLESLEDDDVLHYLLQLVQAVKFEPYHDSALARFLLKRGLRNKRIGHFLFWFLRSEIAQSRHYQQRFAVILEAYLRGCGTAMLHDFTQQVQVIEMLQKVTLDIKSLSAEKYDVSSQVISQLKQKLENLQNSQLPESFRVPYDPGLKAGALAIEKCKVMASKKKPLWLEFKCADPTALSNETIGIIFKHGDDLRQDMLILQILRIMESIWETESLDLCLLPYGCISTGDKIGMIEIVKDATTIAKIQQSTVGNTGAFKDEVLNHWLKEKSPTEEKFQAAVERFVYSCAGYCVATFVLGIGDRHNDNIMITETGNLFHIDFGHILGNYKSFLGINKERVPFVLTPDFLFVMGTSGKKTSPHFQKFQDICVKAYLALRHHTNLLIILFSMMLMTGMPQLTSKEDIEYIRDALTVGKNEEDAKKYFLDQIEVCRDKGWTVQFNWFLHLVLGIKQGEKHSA
Sequence of Phosphatidylinositol 4,5-bisphosphate 3-kinase catalytic subunit alpha isoform (P42336 whole entry, canonical isoform): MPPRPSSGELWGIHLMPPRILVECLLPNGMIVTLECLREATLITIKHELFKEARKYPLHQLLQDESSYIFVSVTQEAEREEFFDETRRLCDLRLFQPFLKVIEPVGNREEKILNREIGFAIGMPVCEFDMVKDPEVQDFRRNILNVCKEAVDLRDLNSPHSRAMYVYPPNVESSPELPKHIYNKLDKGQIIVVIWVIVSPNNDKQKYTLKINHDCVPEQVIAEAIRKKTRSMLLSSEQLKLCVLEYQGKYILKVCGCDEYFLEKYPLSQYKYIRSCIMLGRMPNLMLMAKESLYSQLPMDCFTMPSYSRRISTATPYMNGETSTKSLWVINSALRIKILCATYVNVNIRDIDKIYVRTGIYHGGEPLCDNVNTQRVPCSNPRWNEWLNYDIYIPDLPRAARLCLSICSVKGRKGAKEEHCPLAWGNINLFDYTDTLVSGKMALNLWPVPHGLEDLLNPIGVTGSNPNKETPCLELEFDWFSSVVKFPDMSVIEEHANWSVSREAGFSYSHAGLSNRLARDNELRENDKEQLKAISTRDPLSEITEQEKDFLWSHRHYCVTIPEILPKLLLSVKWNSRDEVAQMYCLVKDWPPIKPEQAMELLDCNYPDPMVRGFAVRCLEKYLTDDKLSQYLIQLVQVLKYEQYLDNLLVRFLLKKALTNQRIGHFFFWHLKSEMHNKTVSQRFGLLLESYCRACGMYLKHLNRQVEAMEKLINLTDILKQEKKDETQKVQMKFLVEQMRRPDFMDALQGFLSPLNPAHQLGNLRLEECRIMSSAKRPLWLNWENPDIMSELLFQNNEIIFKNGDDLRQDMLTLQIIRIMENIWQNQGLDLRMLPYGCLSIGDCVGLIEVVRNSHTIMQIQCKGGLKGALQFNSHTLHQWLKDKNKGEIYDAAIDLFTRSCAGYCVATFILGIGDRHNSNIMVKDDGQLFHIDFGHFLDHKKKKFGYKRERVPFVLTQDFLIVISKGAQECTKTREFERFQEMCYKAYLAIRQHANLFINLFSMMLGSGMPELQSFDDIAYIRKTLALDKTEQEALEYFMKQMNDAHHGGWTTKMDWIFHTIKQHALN
Sequence of Sodium channel protein type 5 subunit alpha (Q14524 whole entry): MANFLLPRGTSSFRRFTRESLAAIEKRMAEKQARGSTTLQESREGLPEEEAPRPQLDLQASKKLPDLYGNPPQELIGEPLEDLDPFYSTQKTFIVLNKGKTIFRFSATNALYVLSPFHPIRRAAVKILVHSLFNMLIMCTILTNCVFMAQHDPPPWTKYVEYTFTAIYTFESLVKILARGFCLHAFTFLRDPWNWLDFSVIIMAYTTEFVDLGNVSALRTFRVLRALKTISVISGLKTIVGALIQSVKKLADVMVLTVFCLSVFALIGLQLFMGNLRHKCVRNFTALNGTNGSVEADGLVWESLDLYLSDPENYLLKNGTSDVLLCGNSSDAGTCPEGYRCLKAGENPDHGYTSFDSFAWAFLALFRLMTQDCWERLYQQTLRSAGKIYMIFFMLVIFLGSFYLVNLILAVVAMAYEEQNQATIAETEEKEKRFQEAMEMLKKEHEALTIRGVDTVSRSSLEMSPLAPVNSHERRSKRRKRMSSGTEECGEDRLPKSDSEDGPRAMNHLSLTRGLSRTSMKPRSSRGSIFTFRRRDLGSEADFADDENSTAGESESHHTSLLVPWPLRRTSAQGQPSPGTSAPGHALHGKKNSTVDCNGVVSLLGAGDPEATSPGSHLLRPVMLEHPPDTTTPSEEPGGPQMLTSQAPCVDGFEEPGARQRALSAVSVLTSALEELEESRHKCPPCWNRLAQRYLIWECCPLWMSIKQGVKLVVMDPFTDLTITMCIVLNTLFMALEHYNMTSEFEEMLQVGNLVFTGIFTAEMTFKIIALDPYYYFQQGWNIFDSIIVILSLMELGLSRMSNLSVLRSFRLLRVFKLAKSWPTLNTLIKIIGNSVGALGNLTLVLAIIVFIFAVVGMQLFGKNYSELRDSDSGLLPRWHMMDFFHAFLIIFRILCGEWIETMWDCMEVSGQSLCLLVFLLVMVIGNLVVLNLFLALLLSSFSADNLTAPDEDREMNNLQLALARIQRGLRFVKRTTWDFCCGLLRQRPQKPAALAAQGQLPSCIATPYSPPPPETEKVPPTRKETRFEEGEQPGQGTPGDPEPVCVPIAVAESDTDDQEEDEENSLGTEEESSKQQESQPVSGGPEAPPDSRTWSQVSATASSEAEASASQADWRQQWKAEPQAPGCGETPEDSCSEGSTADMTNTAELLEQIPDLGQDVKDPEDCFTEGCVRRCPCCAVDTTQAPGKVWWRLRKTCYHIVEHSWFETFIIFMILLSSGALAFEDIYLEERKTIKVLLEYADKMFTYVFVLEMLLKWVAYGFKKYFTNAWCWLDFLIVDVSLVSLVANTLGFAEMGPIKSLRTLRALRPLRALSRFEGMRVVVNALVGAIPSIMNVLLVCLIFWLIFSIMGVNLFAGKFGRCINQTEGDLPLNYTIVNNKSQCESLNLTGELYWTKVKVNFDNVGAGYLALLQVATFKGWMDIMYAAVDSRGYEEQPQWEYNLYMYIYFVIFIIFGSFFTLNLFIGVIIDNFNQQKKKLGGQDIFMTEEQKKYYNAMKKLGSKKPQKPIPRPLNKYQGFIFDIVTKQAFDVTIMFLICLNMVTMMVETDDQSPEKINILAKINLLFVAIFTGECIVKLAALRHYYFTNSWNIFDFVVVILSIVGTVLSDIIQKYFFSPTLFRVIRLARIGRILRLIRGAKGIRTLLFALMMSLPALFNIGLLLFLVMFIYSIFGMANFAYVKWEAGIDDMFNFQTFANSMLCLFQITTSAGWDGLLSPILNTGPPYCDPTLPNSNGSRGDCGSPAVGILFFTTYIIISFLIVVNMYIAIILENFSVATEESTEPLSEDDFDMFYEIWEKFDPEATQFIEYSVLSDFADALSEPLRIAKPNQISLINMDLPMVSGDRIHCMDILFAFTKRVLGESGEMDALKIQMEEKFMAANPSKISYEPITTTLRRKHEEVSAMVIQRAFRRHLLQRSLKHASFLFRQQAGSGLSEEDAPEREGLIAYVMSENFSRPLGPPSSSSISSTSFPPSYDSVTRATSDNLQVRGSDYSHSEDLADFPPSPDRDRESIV

On to `C[C@H]1CN(c2cc(N(CCO)Cc3cccc4ccccc34)[nH]c(=O)n2)CCO1`, for which, in series [1], the half-life at 2 µM was greater than 2.88 h. Further, the Activity entry in series [2] was “Non-toxic”; with Rattus norvegicus, “Non-toxic”; in the series on Canis familiaris [10] it was 14.8 µM. In addition, the EC50 in the series with Canis familiaris [3] came out at 1.1 µM. The inhibition result with Canis familiaris [3] is “Dose-dependent effect”. Further, the “inhibition (INH)” value in series [4] and in series [11] was “Not Active” throughout. Moreover, the Drug metabolism result in the series with Liver microsomes is on record as “Not Active”. Also, the IC50 in series [5] was 0.168 µM; in [7] it was 27.2 µM; in [8] it was 3.8 µM; in series [12], 97.4 µM; in [13] it was 0.4 µM. Also, in series [6], the bioavailability worked out at 25%. Also, in series [9], the solubility is 100 µM (≈ 39.4 µg/mL).
